Assay results: ChEMBL document CHEMBL1129355, “Synthesis of 3 beta-aryl-8-azabicyclo[3.2.1]octanes with high binding affinities and selectivities for the serotonin transporter site” (J Med Chem, 1996)

How the values were obtained:
[1] = target: Sodium-dependent serotonin transporter (Rattus norvegicus, UniProt P31652); assay: Displacement of [3H]paroxetine from Serotonin transporter of rat frontal cortex membrane; type: tissue-based
Outline: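 Rat frontal cortex membranes (50 mg original wet weight) with 0.4 nM [3H]paroxetine. Nonspecific binding defined with 10 μM fluoxetine. Displacement curves used 7-10 unlabeled-analog concentrations. Ki came from the Cheng-Prusoff equation. Mean ± SEM of at least three experiments, each in triplicate.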

[2] = target: Monoamine transporters; serotonin & dopamine (Rattus norvegicus) (UniProt P31652+P23977); assay: Relative affinity for dopamine and Serotonin transporters; type: protein assay
Outline: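 Ratio of DAT IC50 ([125I]RTI-55, rat striatum) to SERT Ki ([3H]paroxetine, rat frontal cortex), each from displacement curves of 7-10 concentrations. Triplicate runs, at least three experiments.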

[3] = target: Sodium-dependent dopamine transporter (Rattus norvegicus, UniProt P23977); assay: Displacement of [125I]RTI-55 from dopamine transporter of rat brain membranes; type: cell membranes, Membrane
Outline: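 Rat striatal membranes (0.5 mg original wet weight) with 10 pM [125I]RTI-55. Nonspecific binding defined with a 1 μM tropane analog. Displacement curves used 7-10 unlabeled-analog concentrations. IC50 was reported because binding is multiphasic. Mean ± SEM of at least three experiments, each in triplicate.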

[4] = target: Norepinephrine transporter (Rattus norvegicus, UniProt Q9WTR4); assay: Displacement of [3H]-nisoxatine from Norepinephrine transporter of rat forebrain membrane; type: tissue-based, Brain
Sequence of Norepinephrine transporter (Q9WTR4 whole entry): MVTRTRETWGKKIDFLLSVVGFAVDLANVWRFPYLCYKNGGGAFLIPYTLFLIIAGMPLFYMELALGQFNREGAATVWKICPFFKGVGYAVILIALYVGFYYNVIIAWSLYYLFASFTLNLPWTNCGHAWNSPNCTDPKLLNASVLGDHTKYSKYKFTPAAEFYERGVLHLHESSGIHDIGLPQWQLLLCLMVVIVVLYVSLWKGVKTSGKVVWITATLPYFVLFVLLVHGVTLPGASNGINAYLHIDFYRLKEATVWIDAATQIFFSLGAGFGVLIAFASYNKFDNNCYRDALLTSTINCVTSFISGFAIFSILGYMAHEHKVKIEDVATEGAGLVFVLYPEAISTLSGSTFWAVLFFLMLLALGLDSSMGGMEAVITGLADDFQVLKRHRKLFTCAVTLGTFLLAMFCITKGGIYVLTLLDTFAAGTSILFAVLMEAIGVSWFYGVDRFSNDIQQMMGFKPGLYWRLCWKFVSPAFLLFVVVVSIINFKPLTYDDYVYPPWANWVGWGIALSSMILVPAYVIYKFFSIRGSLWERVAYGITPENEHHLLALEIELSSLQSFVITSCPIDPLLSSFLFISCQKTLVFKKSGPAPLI

Sequence of Sodium-dependent dopamine transporter (P23977 whole entry): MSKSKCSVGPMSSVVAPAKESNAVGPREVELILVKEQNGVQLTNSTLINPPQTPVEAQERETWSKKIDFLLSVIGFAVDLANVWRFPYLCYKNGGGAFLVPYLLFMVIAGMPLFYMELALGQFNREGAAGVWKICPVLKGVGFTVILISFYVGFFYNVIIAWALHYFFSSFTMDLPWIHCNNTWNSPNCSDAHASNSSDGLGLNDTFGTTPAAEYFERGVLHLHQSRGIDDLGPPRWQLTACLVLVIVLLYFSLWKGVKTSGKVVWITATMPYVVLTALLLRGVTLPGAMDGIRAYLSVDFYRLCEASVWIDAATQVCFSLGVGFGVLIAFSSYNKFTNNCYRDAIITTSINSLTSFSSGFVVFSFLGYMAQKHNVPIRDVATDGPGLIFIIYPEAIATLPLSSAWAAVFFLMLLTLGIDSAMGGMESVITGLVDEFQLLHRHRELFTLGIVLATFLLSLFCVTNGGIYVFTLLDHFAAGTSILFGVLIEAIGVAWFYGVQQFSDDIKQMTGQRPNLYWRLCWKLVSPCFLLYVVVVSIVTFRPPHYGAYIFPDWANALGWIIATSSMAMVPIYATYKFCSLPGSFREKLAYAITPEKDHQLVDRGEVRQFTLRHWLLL
Sequence of Monoamine transporters; serotonin & dopamine (Rattus norvegicus) (P23977 whole entry, looked up): as the sequence (P23977 whole entry) above
Sequence of Monoamine transporters; serotonin & dopamine (Rattus norvegicus) (P31652 whole entry, looked up): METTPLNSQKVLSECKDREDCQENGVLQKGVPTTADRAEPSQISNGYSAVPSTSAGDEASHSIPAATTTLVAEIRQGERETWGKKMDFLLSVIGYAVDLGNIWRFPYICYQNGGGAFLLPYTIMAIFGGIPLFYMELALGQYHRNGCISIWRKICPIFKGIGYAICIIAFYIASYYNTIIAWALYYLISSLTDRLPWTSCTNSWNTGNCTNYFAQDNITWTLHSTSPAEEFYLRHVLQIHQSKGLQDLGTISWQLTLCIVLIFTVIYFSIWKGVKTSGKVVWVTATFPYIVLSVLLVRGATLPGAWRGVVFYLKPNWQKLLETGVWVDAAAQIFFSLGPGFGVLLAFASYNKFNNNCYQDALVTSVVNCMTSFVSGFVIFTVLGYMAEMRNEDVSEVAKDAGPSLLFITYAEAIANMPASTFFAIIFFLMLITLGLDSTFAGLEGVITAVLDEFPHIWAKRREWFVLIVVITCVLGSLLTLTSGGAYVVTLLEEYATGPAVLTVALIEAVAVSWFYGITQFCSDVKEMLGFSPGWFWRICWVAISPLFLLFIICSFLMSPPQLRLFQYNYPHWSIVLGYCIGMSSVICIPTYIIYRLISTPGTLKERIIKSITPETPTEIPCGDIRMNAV
Sequence of Sodium-dependent serotonin transporter (P31652 whole entry): as the sequence (P31652 whole entry, looked up) above

CCC(=O)C1C2CCC(CC1c1ccc(C3CCCCC3)cc1)N2 (configuration not stated)
Ki [1]: 85 nM | Ratio [2]: 5.8 | IC50 [3]: 490 nM | Ki [4]: 4300 nM

C=C(C)c1ccc(C2CC3CCC(N3)C2C(=O)CC)cc1 (configuration not stated)
Ki [1]: 0.11 nM | Ratio [2]: 150 | IC50 [3]: 16 nM | Ki [4]: 94 nM

CCC(=O)C1C(c2ccc(C(CC)CC)cc2)CC2CCC1N2C (configuration not stated)
Ki [1]: 540 nM | Ratio [2]: 0.5 | IC50 [3]: 270 nM | Ki [4]: > 10000 nM

C=Cc1ccc(C2CC3CCC(N3)C2C(=O)CC)cc1 (configuration not stated)
Ki [1]: 0.32 nM | Ratio [2]: 4.7 | IC50 [3]: 1.5 nM | Ki [4]: 10.9 nM

C=Cc1ccc(C2CC3CCC(C2C(=O)CC)N3C)cc1 (configuration not stated)
Ki [1]: 3.2 nM | Ratio [2]: 0.28 | IC50 [3]: 0.9 nM | Ki [4]: 78 nM

C=C(C)c1ccc(C2CC3CCC(C2C(=O)CC)N3C)cc1 (configuration not stated)
Ki [1]: 0.82 nM | Ratio [2]: 8.8 | IC50 [3]: 7.2 nM | Ki [4]: 794 nM

CCC(=O)C1C(c2ccc(C)cc2)CC2CCC1N2C (configuration not stated)
Ratio [2]: 0.063 | Ki [4]: 160 nM

CCC(=O)C1C(c2ccc3ccccc3c2)CC2CCC1N2C (configuration not stated)
Ratio [2]: 0.31 | Ki [4]: 2.9 nM

CCC(=O)C1C2CCC(CC1c1ccc(C(C)C)cc1)N2 (configuration not stated)
Ki [1]: 5.3 nM | Ratio [2]: 72 | IC50 [3]: 540 nM | Ki [4]: 150 nM

CCC(=O)C1C2CCC(CC1c1ccc(C(CC)CC)cc1)N2 (configuration not stated)
Ki [1]: 150 nM | Ratio [2]: 1.27 | IC50 [3]: 190 nM | Ki [4]: 5100 nM

CCC(=O)C1C2CCC(CC1c1ccc(C)cc1)N2 (configuration not stated)
Ki [1]: 19 nM | Ratio [2]: 0.25 | IC50 [3]: 4.7 nM | Ki [4]: 5.5 nM

CCC(=O)C1C(c2ccc(C3CCCCC3)cc2)CC2CCC1N2C (configuration not stated)
Ki [1]: 97 nM | Ratio [2]: 3.3 | IC50 [3]: 320 nM | Ki [4]: > 10000 nM

CCC(=O)C1C2CCC(CC1c1ccc3ccccc3c1)N2 (configuration not stated)
Ki [1]: 0.22 nM | IC50 [3]: 36 nM | Ki [4]: 440 nM
